Test results from ChEMBL document CHEMBL4706538, “Novel pleuromutilin derivatives with substituted 6-methylpyrimidine: Design, synthesis and antibacterial evaluation” (2020).
Converted amounts (≈) assume the structure as drawn.

Experiments:
[1] = tested on: Streptococcus dysgalactiae; experiment: Antibacterial activity against Streptococcus dysgalactiae measured after 18 to 24 hrs by microtiter dilution method; type: functional; conditions: time 18-24 hrs
How it was run: (§1)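 Compounds were taken up in 25% DMSO at 64 μg/mL and serially diluted two-fold in water (11 dilutions). Log-phase bacteria grown in MHB were diluted to 10^5-10^6 CFU/mL and mixed 1:1 with the dilutions. Plates were incubated at 37 °C for 18-24 h. MIC was the lowest concentration giving no growth by OD492, averaged over three independent experiments.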

[2] = tested on: Escherichia coli; experiment: Antibacterial activity against Escherichia coli CICC 10389 measured after 18 to 24 hrs by microtiter dilution method; type: functional; conditions: time 18-24 hrs; how it was run: as §1
[3] = tested on: Staphylococcus epidermidis; experiment: Antibacterial activity against Staphylococcus epidermidis ATCC 51625 measured after 18 to 24 hrs by microtiter dilution method; type: functional; conditions: time 18-24 hrs; how it was run: as §1
[4] = tested on: Staphylococcus aureus; experiment: Antibacterial activity against Staphylococcus aureus ATCC 25923 measured after 18 to 24 hrs by microtiter dilution method; type: functional; conditions: time 18-24 hrs; how it was run: as §1
[5] = tested on: Staphylococcus aureus; experiment: Antibacterial activity against Staphylococcus aureus BNCC 337371 measured after 18 to 24 hrs by microtiter dilution method; type: functional; conditions: time 18-24 hrs; how it was run: as §1
[6] = tested on: Streptococcus agalactiae; experiment: Antibacterial activity against Streptococcus agalactiae measured after 18 to 24 hrs by microtiter dilution method; type: functional; conditions: time 18-24 hrs; how it was run: as §1
[7] = tested on: Pasteurella multocida; experiment: Antibacterial activity against Pasteurella multocida CVCC 1659 measured after 18 to 24 hrs by microtiter dilution method; type: functional; conditions: time 18-24 hrs; how it was run: as §1
[8] = tested on: Enterococcus faecalis; experiment: Antibacterial activity against Enterococcus faecalis measured after 18 to 24 hrs by microtiter dilution method; type: functional; conditions: time 18-24 hrs; how it was run: as §1
[9] = tested on: Staphylococcus aureus; experiment: Bacteriostatic activity against Staphylococcus aureus BNCC 337371 assessed as reduction in bacterial load at 2 to 4 times MIC incubated for 8 hrs prior to 10 fold dilution followed by replating on MH agar plate and measured after 24 hrs by time-kill assay relative to control; type: functional; conditions: time 32 hrs
How it was run: (§2)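 MRSA-337371 was grown in Mueller-Hinton broth at 37 °C for 6 h with shaking, then diluted to about 6×10^5 CFU/mL. It was exposed to 0.5, 1, 2 and 4× MIC. Samples taken at 0, 2, 4, 6, 8, 12 and 24 h were serially diluted 10-fold in 0.9% saline and plated on MH agar at 37 °C for 24 h. Colonies were counted as log10 CFU/mL, in triplicate.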

[10] = tested on: Staphylococcus aureus; experiment: Bacteriostatic activity against Staphylococcus aureus BNCC 337371 assessed as reduction in bacterial load incubated for 2 to 24 hrs prior to 10 fold dilution followed by replating on MH agar plate and measured after 24 hrs by time-kill assay; type: functional, organism-based; conditions: time 2-24 hrs; how it was run: as §2

Row | Structure (SMILES) | MIC [1] [µM] | MIC [2] [µM] | MIC [3] [µM] | MIC [4] [µM] | MIC [5] [µM] | MIC [6] [µM] | MIC [7] [µM] | MIC [8] [µM] | fold change (FC) [9] | Activity [10]
1 | C=C[C@]1(C)C[C@@H](OC(=O)CSc2nc(C)cc(N3CCN(C)CC3)n2)[C@@]2(C)[C@H](C)CC[C@]3(CCC(=O)[C@H]32)[C@@H](C)[C@@H]1O | 0.43 (≈ 0.251 µg/mL) | > 54.8 | 0.43 (≈ 0.251 µg/mL) | 0.43 (≈ 0.251 µg/mL) | 0.43 (≈ 0.251 µg/mL) | 0.11 (≈ 0.0643 µg/mL) | 54.8 (≈ 32 µg/mL) | 54.8 (≈ 32 µg/mL) |  | 
2 | C=C[C@]1(C)C[C@@H](OC(=O)CSc2nc(C)cc(OCCCC)n2)[C@@]2(C)[C@H](C)CC[C@]3(CCC(=O)[C@H]32)[C@@H](C)[C@@H]1O | 0.45 (≈ 0.251 µg/mL) | > 57.3 | 1.79 (≈ 1 µg/mL) | 1.79 (≈ 1 µg/mL) | 3.58 (≈ 2 µg/mL) | 0.9 (≈ 0.503 µg/mL) | > 57.3 | 57.3 (≈ 32 µg/mL) |  | 
3 | C=C[C@]1(C)C[C@@H](OC(=O)CSc2nc(C)cc(N(C)C)n2)[C@@]2(C)[C@H](C)CC[C@]3(CCC(=O)[C@H]32)[C@@H](C)[C@@H]1O | 0.12 (≈ 0.0636 µg/mL) | > 60.5 | 0.24 (≈ 0.127 µg/mL) | 0.12 (≈ 0.0636 µg/mL) | 0.24 (≈ 0.127 µg/mL) | 0.12 (≈ 0.0636 µg/mL) | 30.2 (≈ 16 µg/mL) | 15.1 (≈ 8 µg/mL) |  | 
4 | C=C[C@]1(C)C[C@@H](OC(=O)CSc2nc(C)cc(O)n2)[C@@]2(C)[C@H](C)CC[C@]3(CCC(=O)[C@H]32)[C@@H](C)[C@@H]1O | 0.12 (≈ 0.0603 µg/mL) | > 63.8 | 0.25 (≈ 0.126 µg/mL) | 0.25 (≈ 0.126 µg/mL) | 0.25 (≈ 0.126 µg/mL) | 0.12 (≈ 0.0603 µg/mL) | 7.95 (≈ 4 µg/mL) | 16 (≈ 8.02 µg/mL) |  | 
5 | C=C[C@]1(C)C[C@@H](OC(=O)CSc2nc(C)cc(OCC)n2)[C@@]2(C)[C@H](C)CC[C@]3(CCC(=O)[C@H]32)[C@@H](C)[C@@H]1O | 0.12 (≈ 0.0637 µg/mL) | > 60.4 | 0.24 (≈ 0.127 µg/mL) | 0.12 (≈ 0.0637 µg/mL) | 0.12 (≈ 0.0637 µg/mL) | 0.24 (≈ 0.127 µg/mL) | > 60.4 | 15.1 (≈ 8.01 µg/mL) |  | 
6 | C=C[C@]1(C)C[C@@H](OC(=O)CSc2nc(C)cc(OCCN)n2)[C@@]2(C)[C@H](C)CC[C@]3(CCC(=O)[C@H]32)[C@@H](C)[C@@H]1O | 0.23 (≈ 0.126 µg/mL) | > 58.7 | 0.92 (≈ 0.502 µg/mL) | 0.92 (≈ 0.502 µg/mL) | 0.92 (≈ 0.502 µg/mL) | 0.46 (≈ 0.251 µg/mL) | > 58.7 | 58.7 (≈ 32 µg/mL) |  | 
7 | C=C[C@]1(C)C[C@@H](OC(=O)CSc2nc(C)cc(N3CC[C@@H](O)C3)n2)[C@@]2(C)[C@H](C)CC[C@]3(CCC(=O)[C@H]32)[C@@H](C)[C@@H]1O | 0.22 (≈ 0.126 µg/mL) | > 56 | 0.11 (≈ 0.0629 µg/mL) | 0.11 (≈ 0.0629 µg/mL) | 0.22 (≈ 0.126 µg/mL) | 0.11 (≈ 0.0629 µg/mL) | 14 (≈ 8 µg/mL) | 28 (≈ 16 µg/mL) |  | 
8 | C=C[C@]1(C)C[C@@H](OC(=O)CSc2nc(C)cc(OC)n2)[C@@]2(C)[C@H](C)CC[C@]3(CCC(=O)[C@H]32)[C@@H](C)[C@@H]1O | 0.12 (≈ 0.062 µg/mL) | > 62 | 0.24 (≈ 0.124 µg/mL) | 0.24 (≈ 0.124 µg/mL) | 0.24 (≈ 0.124 µg/mL) | 0.24 (≈ 0.124 µg/mL) | 62 (≈ 32 µg/mL) | 31 (≈ 16 µg/mL) |  | 
9 | C=C[C@]1(C)C[C@@H](OC(=O)CSc2nc(C)cc(OC(C)C)n2)[C@@]2(C)[C@H](C)CC[C@]3(CCC(=O)[C@H]32)[C@@H](C)[C@@H]1O | 0.92 (≈ 0.501 µg/mL) | > 58.8 | 0.46 (≈ 0.251 µg/mL) | 0.46 (≈ 0.251 µg/mL) | 0.23 (≈ 0.125 µg/mL) | 0.23 (≈ 0.125 µg/mL) | > 58.8 | 58.8 (≈ 32 µg/mL) |  | 
10 | C=C[C@]1(C)C[C@@H](OC(=O)CSc2nc(C)cc(N3CCC(O)CC3)n2)[C@@]2(C)[C@H](C)CC[C@]3(CCC(=O)[C@H]32)[C@@H](C)[C@@H]1O | 0.11 (≈ 0.0644 µg/mL) | > 54.7 | 0.21 (≈ 0.123 µg/mL) | 0.21 (≈ 0.123 µg/mL) | 0.21 (≈ 0.123 µg/mL) | 0.11 (≈ 0.0644 µg/mL) | 27.3 (≈ 16 µg/mL) | 13.7 (≈ 8.01 µg/mL) |  | 
11 | C=C[C@]1(C)C[C@@H](OC(=O)CSc2nc(C)cc(N3CCC(CO)CC3)n2)[C@@]2(C)[C@H](C)CC[C@]3(CCC(=O)[C@H]32)[C@@H](C)[C@@H]1O | 0.42 (≈ 0.252 µg/mL) | > 53.5 | 0.42 (≈ 0.252 µg/mL) | 0.21 (≈ 0.126 µg/mL) | 0.84 (≈ 0.504 µg/mL) | 0.84 (≈ 0.504 µg/mL) | 53.5 (≈ 32.1 µg/mL) | 53.5 (≈ 32.1 µg/mL) |  | 
12 | C=C[C@]1(C)C[C@@H](OC(=O)CSc2nc(C)cc(N(CC)CC)n2)[C@@]2(C)[C@H](C)CC[C@]3(CCC(=O)[C@H]32)[C@@H](C)[C@@H]1O | 0.22 (≈ 0.123 µg/mL) | > 57.4 | 0.45 (≈ 0.251 µg/mL) | 0.22 (≈ 0.123 µg/mL) | 0.45 (≈ 0.251 µg/mL) | 0.11 (≈ 0.0614 µg/mL) | 57.4 (≈ 32 µg/mL) | 28.7 (≈ 16 µg/mL) |  | 

Now from value to compound, other results behind:

Row | MIC [1] [µM] | MIC [2] [µM] | MIC [3] [µM] | MIC [4] [µM] | MIC [5] [µM] | MIC [6] [µM] | MIC [7] [µM] | MIC [8] [µM] | Structure (SMILES) | fold change (FC) [9] | Activity [10]
13 | 0.05 (≈ 0.03 µg/mL) | > 53.5 | 0.21 (≈ 0.126 µg/mL) | 0.1 (≈ 0.06 µg/mL) | 0.21 (≈ 0.126 µg/mL) | 0.05 (≈ 0.03 µg/mL) | 26.7 (≈ 16 µg/mL) | 26.7 (≈ 16 µg/mL) | C=C[C@]1(C)C[C@@H](OC(=O)CSc2nc(C)cc(N3CCC[C@H](CO)C3)n2)[C@@]2(C)[C@H](C)CC[C@]3(CCC(=O)[C@H]32)[C@@H](C)[C@@H]1O |  | 
14 | 0.11 (≈ 0.0644 µg/mL) | > 54.7 | 0.21 (≈ 0.123 µg/mL) | 0.21 (≈ 0.123 µg/mL) | 0.21 (≈ 0.123 µg/mL) | 0.05 (≈ 0.0293 µg/mL) | 27.3 (≈ 16 µg/mL) | 27.3 (≈ 16 µg/mL) | C=C[C@]1(C)C[C@@H](OC(=O)CSc2nc(C)cc(N3CCC[C@@H](O)C3)n2)[C@@]2(C)[C@H](C)CC[C@]3(CCC(=O)[C@H]32)[C@@H](C)[C@@H]1O |  | 
15 | 0.1 (≈ 0.0615 µg/mL) | > 52.1 | 0.2 (≈ 0.123 µg/mL) | 0.1 (≈ 0.0615 µg/mL) | 0.41 (≈ 0.252 µg/mL) | 0.1 (≈ 0.0615 µg/mL) | 26 (≈ 16 µg/mL) | 26 (≈ 16 µg/mL) | C=C[C@]1(C)C[C@@H](OC(=O)CSc2nc(C)cc(N3CCN(CCO)CC3)n2)[C@@]2(C)[C@H](C)CC[C@]3(CCC(=O)[C@H]32)[C@@H](C)[C@@H]1O |  | 
16 | 0.05 (≈ 0.0307 µg/mL) | > 52.2 | 0.2 (≈ 0.123 µg/mL) | 0.1 (≈ 0.0614 µg/mL) | 0.2 (≈ 0.123 µg/mL) | 0.05 (≈ 0.0307 µg/mL) | 52.2 (≈ 32 µg/mL) | 26.1 (≈ 16 µg/mL) | C=C[C@]1(C)C[C@@H](OC(=O)CSc2nc(C)cc(N3CCC(CCO)CC3)n2)[C@@]2(C)[C@H](C)CC[C@]3(CCC(=O)[C@H]32)[C@@H](C)[C@@H]1O |  | 
17 | 0.05 (≈ 0.0285 µg/mL) | > 56.1 | 0.22 (≈ 0.126 µg/mL) | 0.11 (≈ 0.0628 µg/mL) | 0.11 (≈ 0.0628 µg/mL) | 0.11 (≈ 0.0628 µg/mL) | 28.1 (≈ 16 µg/mL) | 14 (≈ 8.01 µg/mL) | C=C[C@]1(C)C[C@@H](OC(=O)CSc2nc(C)cc(N3CCNCC3)n2)[C@@]2(C)[C@H](C)CC[C@]3(CCC(=O)[C@H]32)[C@@H](C)[C@@H]1O |  | 
18 | 0.05 (≈ 0.0286 µg/mL) | > 56 | 0.11 (≈ 0.0629 µg/mL) | 0.11 (≈ 0.0629 µg/mL) | 0.11 (≈ 0.0629 µg/mL) | 0.05 (≈ 0.0286 µg/mL) | 14 (≈ 8 µg/mL) | 14 (≈ 8 µg/mL) | C=C[C@]1(C)C[C@@H](OC(=O)CSc2nc(C)cc(N3CCOCC3)n2)[C@@]2(C)[C@H](C)CC[C@]3(CCC(=O)[C@H]32)[C@@H](C)[C@@H]1O | >=2 | Dose-dependent effect
19 | 0.06 (≈ 0.0311 µg/mL) | 30.9 (≈ 16 µg/mL) | 0.12 (≈ 0.0621 µg/mL) | 0.24 (≈ 0.124 µg/mL) | 0.12 (≈ 0.0621 µg/mL) | 0.06 (≈ 0.0311 µg/mL) | 0.97 (≈ 0.502 µg/mL) | 15.4 (≈ 8 µg/mL) | C=C[C@]1(C)C[C@@H](OC(=O)CS[C@@H]2C[C@H]3CC[C@@H](C2)N3C)[C@@]2(C)[C@H](C)CC[C@]3(CCC(=O)[C@H]32)[C@@H](C)[C@@H]1O |  | 
